Calls of active or inactive are those of the source. The calls are words filed in the database; no cut-off is given here.
Columns and labels:
[1] = target: T1, ATP-dependent Clp protease proteolytic subunit (Staphylococcus aureus (strain NCTC 8325)) (UniProt Q2G036); assay: Inhibition of recombinant Staphylococcus aureus NCTC 8325 peptidase activity of clpP expressed in Escherichia coli BL21 at 200 to 800 uM after 10 mins using SLY-AMC as substrate by fluorescence assay
T1 sequence (whole entry): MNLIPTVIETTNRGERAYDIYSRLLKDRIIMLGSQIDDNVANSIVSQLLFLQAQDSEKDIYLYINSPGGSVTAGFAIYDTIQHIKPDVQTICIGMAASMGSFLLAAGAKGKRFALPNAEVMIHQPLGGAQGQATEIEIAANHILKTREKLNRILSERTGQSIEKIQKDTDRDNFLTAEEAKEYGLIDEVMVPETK
Summary of the method: (§1)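 Recombinant S. aureus ClpP (Strep-tag purified from E. coli BL21), 2 µg, preincubated 10 min at room temperature with lactone or DMSO in 50 mM MES, 100 mM KCl, pH 7.0. SLY-AMC added at 0.2 mM final, 2% DMSO final. Fluorescence read at ex 340/em 450 nm. At least triplicates; EC50 from curve fitting.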

[2] = tested on: Staphylococcus aureus; assay: Antivirulence activity against Staphylococcus aureus NCTC 8325-4 in sheep RBC assessed as inhibition of hemolysis in blood agar plate by measuring hemolysin level after overnight incubation by serial dilution agar plate assay; type: functional, organism-based
Summary of the method: (§2)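 S. aureus NCTC 8325 inoculated onto 5.5 mm card discs on 5% sheep blood agar plates, together with serial dilutions of β-lactone in DMSO, and incubated overnight at 37 °C. Hemolysis zones were measured and normalized to the DMSO control. Compound stocks were kept in DMSO at -20 °C.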

[3] = tested on: Staphylococcus aureus; assay: Antivirulence activity against Staphylococcus aureus NCTC 8325 in sheep RBC assessed as inhibition of hemolysis in blood agar plate at 100 uM by measuring hemolysin level after overnight incubation by serial dilution agar plate assay
[4] = target: T1, ATP-dependent Clp protease proteolytic subunit (Staphylococcus aureus (strain NCTC 8325)); assay: Inhibition of recombinant Staphylococcus aureus NCTC 8325 peptidase activity of clpP expressed in Escherichia coli BL21 at 10 to 40 uM after 10 mins using SLY-AMC as substrate by fluorescence assay; summary of the method: as §1
[5] = target: T2, ATP-dependent Clp protease proteolytic subunit (Staphylococcus aureus (strain NCTC 8325), UniProt Q2G036); assay: Inhibition of recombinant Staphylococcus aureus NCTC 8325 peptidase activity of clpP expressed in Escherichia coli BL21 after 10 mins using SLY-AMC as substrate by fluorescence assay; summary of the method: as §1
T2 sequence (Q2G036 whole entry): T1 sequence (whole entry)

[6] = target: T1, ATP-dependent Clp protease proteolytic subunit (Staphylococcus aureus (strain NCTC 8325)); assay: Displacement of U1P from clpP in live Staphylococcus aureus NCTC 8325 cells after 1 hr using rhodamine-azide by SDS PAGE fluorescence analysis
[7] = tested on: Staphylococcus aureus; assay: Antivirulence activity against Staphylococcus aureus NCTC 8325-4 in sheep RBC assessed as inhibition of hemolysis in liquid medium by measuring hemolysin level at 100 uM after overnight incubation by spent culture supernatant assay relative to control
[8] = tested on: Staphylococcus aureus; assay: Antivirulence activity against Staphylococcus aureus NCTC 8325-4 in sheep RBC assessed as inhibition of hemolysis in agar plate by measuring hemolysin level after overnight incubation by serial dilution agar plate assay; type: functional, organism-based; summary of the method: as §2
[9] = tested on: Staphylococcus aureus; assay: Growth inhibition of Staphylococcus aureus NCTC 8325 at 1 mM after 9 hrs; type: functional, organism-based
Summary of the method: (§3)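 Overnight cultures diluted 1:100 in LB (P. aeruginosa, E. coli) or BHB (S. aureus, S. epidermidis, E. faecalis). 100 µL treated with 1 µL of 100 mM lactone stock or DMSO control. Shaken in 96-well plates for 9 h at 37 °C, then OD600 read. Triplicates.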

[10] = tested on: Staphylococcus epidermidis; assay: Growth inhibition of Staphylococcus epidermidis RP62A at 1 mM after 9 hrs; type: functional; summary of the method: as §3
[11] = tested on: Pseudomonas aeruginosa; assay: Growth inhibition of Pseudomonas aeruginosa PAO1 at 1 mM after 9 hrs; type: functional, organism-based; summary of the method: as §3
[12] = tested on: Enterococcus faecalis; assay: Growth inhibition of Enterococcus faecalis OG1RF at 1 mM after 9 hrs; type: functional; summary of the method: as §3
[13] = tested on: Escherichia coli; assay: Growth inhibition of Escherichia coli K-12 at 1 mM after 9 hrs; type: functional, organism-based; summary of the method: as §3
[14] = Cytotoxicity against mouse NIH/3T3 cells assessed as cell viability at 200 to 1000 uM after 24 hrs by MTT assay; type: cell-based, NIH3T3; details: read-out: Activity
Summary of the method: (§4)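 NIH3T3 cells in DMEM (4 mM glutamine) + 10% FCS, plated at 1.5×10^3/well and cultured 24 h to 30-40% confluence. Lactones diluted 1:100 from DMSO stocks into fresh medium; cells exposed 24 h. MTT (5 mg/ml stock) added for 2 h, cells lysed in DMSO, OD at 570 nm with 630 nm background subtraction.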

[15] = tested on: NIH3T3; assay: Cytotoxicity against mouse NIH/3T3 cells assessed as cell viability up to 1 mM after 24 hrs by MTT assay; type: cell-based; details: nih3t3, 24 h; summary of the method: as §4
[16] = tested on: HaCaT; assay: Cytotoxicity against human HaCaT cells assessed as cell viability after 24 hrs by MTT assay; type: cell-based
Summary of the method: (§5)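 MTT read-out after 24 h exposure. NIH3T3 grown in DMEM (4 mM glutamine) + 10% FCS and plated at 1.5×10^3/well; HaCat grown in calcium-free DMEM (2 mM glutamine) + 10% dialyzed FCS and plated at 4.5×10^3/well. Cells cultured 24 h to 30-40% confluence. Lactones diluted 1:100 from DMSO stocks into fresh medium. MTT added for 2 h, formazan dissolved in DMSO, OD 570 nm minus 630 nm.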

[17] = tested on: Staphylococcus aureus; assay: Antivirulence activity against Staphylococcus aureus NCTC 8325-4 in sheep RBC assessed as inhibition of hemolysis in liquid medium by measuring hemolysin level after overnight incubation by spent culture supernatant assay
[18] = tested on: NIH3T3; assay: Cytotoxicity against mouse NIH/3T3 cells assessed as cell viability after 24 hrs by MTT assay; type: cell-based; details: NIH3T3, 24 h; summary of the method: as §5

Compound	inhibition [1]	Activity [2]	Activity [3]	inhibition [4] [%]	EC50 [5] [µM]	Activity [6]	ED50 [8] [nmol]	EC50 [16] [µM]	EC50 [17] [µM]	other results
C=CCCCCCCCC[C@H]1OC(=O)[C@@H]1CCCCCCCCCNC(=O)OC(C)(C)C (racemic)	inactive	inactive	inactive	–	–	–	–	–	–	–
C=CCCCCCCC[C@H]1C(=O)O[C@@H]1CCCCCCCCCCCNC(=O)OC(C)(C)C (racemic)	inactive	inactive	inactive	–	–	–	–	–	–	–
C=CCCCCCCC[C@H]1C(=O)O[C@@H]1CCCCCNC(=O)c1ccc(N(C)C)cc1 (racemic)	–	inactive	–	70	5.4	Active	–	–	–	inhibition at 100 µM [7]: 20%
C=CCCCCCCC[C@H]1C(=O)O[C@@H]1CCc1ccccc1 (racemic)	–	–	–	30	3.4	Active	7	91	11	growth inhibition (GI) [9]: inactive; growth inhibition (GI) [10]: inactive; growth inhibition (GI) [11]: inactive; growth inhibition (GI) [12]: inactive; growth inhibition (GI) [13]: inactive; viability at 24 h, up to 1000 µM [14]: 80%; Activity [15]: Non-toxic
C=CCCCCCCC[C@H]1C(=O)O[C@@H]1CCc1cccnc1 (racemic)	–	–	–	–	4.5	Active	15	75	43	EC50 [18]: 50 µM
CCCCCCCCCCCC[C@H]1C(=O)O[C@@H]1CCc1ccccc1 (racemic)	inactive	inactive	inactive	–	–	–	–	–	–	–

— ChEMBL document CHEMBL1933002, “Development and characterization of improved β-lactone-based anti-virulence drugs targeting ClpP” (Bioorg Med Chem, 2012)
